High-throughput results from PubChem.
Rows were chosen to be rich in hits. Some 3.5% of all compounds tested hit in one or more screens of this group.
STAT1 activator – STAT1 signaling activation; NIH 3T3 STAT1-luciferase reporter, IFN-gamma, luminescence; 100% = IFN-gamma alone, no compound; activation (% of control), % at 5.5 µM; 200,000 tested, 2.6% active; AID 932;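 active = activation above the screen-wide mean activation plus 3 SD, cut at about 130% in these data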;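 note: raw ratio to IFN-gamma control signal so 100% means no change and 0% no light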
FLuc act counter – firefly luciferase counter-screen for stimulation assays; P08659; ATPlite luciferase biochemical, luminescence, 10 min; 0 = ATP-free wells, 1 = DMSO control; activation factor at 10 µM; 200,000 tested, under 10 active; AID 1027;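 active = luciferase activation factor, scaled between plate controls, of at least 2 with compound at 10 µM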
Target sequence (P08659 whole entry, looked up): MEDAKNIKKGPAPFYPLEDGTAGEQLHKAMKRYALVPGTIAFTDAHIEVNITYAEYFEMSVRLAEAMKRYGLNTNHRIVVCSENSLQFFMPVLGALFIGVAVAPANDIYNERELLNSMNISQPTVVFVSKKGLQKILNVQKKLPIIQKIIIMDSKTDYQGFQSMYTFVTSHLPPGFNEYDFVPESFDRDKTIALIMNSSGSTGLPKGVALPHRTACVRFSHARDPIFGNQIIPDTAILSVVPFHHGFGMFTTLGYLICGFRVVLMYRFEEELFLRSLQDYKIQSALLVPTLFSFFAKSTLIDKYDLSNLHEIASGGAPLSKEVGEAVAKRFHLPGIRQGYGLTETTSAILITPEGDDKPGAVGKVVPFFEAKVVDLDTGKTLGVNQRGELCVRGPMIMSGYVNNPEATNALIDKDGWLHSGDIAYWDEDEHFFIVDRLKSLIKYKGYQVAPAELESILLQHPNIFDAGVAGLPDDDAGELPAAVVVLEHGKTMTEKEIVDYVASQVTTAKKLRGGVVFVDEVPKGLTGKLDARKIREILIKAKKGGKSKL
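assay system = Luciferase/luciferin detection reagent, cell-free biochemical luciferase assay | also added = ATP substrate | times = 10 min post-reagent at room temperature | measured by = luminescence from luciferase reaction | measure = luciferase activation, seen as luminescence increase over controls | benchmarks = low control with PBS replacing ATP, high control enzyme plus ATP without compound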
Pf gametocyte – inhibitors of late stage P. falciparum gametocyte viability; P. falciparum stage V gametocytes, ATP luminescence, 24 h; inhibition, % at 10.9 µM; 150,000 tested, 0.065% active; AID 743093;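 active = inhibition above the mean plus 3 SD of compounds within the control limits, set per campaign, cut at about 38% in these data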;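 note: 0% = DMSO wells and 100% = medium only without gametocytes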
FLuc inhib CS – Photinus pyralis luciferase inhibition counter-screen; ATPLite firefly luciferase biochemical luminescence, 10 min; inhibition, % at 10 µM; 200,000 tested, 1.5% active; AID 1006;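 active = inhibition above about 50% when tested at 10 µM, limit read from the data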
NF-kB neuron act – raises NF-kB expression in human neuronal cells | NF-kB reporter expression; hits give high values | fold change at 12.5 µM | 190,000 tested, 1.6% active | AID 1239; in the data active = fold change above about 3.3
APP 5'UTR act – activates APP 5'UTR luciferase reporter | SH-SY5Y APP 5'UTR luciferase reporter, luminescence; zero percent = DMSO vehicle wells | activation, % at 2 µM | 190,000 tested, 1% active | AID 1276;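 active = activation above a set limit, based on mean plus 3 SD of controls, cut at about 140% in these data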
STAT1 act conf – confirmation of STAT1 signaling activators. shares compounds with STAT1 activator. 1,200 tested, 97% active. NIH 3T3 STAT1-luciferase reporter, IFN-gamma potentiation, luminescence; 100% = IFN-gamma EC80 alone, no compound. activation (% of control), % at 5.7 µM. AID 1262;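 active = activation above a set limit carried over from the earlier primary STAT1 screen, cut at about 140% in these data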;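 note: simple ratio to median IFN-gamma plus DMSO wells so 0% means no light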
NFkB act – activates NF-kappaB, counter-screen to STAT1 activators; shares compounds with STAT1 activator; AID 1306; HEK293T NF-kB luciferase reporter, TNF-alpha stimulated, luminescence; 100% = TNF-alpha with vehicle only; activation (% of control), % at 5.7 µM; 1,200 tested, 43% active;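 active = activation above the mean of solvent-only control wells plus 3 SD, set per campaign, cut at about 130% in these data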;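 note: TNF-alpha given at a submaximal dose yielding about 80% of full reporter signal; values are well signal over median control so 100% means no change and 0% no light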
STAT3 act STAT1c – activates human STAT3, counter-screen to STAT1 activators. shares compounds with STAT1 activator. U3A cells STAT3-luciferase reporter, IL-6, luminescence; cells lack STAT1; 100 = IL-6 alone, no compound effect. activation (% of control), % at 5.7 µM. 1,200 tested, 46% active. AID 1316;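 active = activation above the solvent-only control well mean plus 3 SD, set per plate batch, cut at about 110% in these data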;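 note: 0% = no luminescence and 100% = median IL-6 plus DMSO wells; higher means more STAT3 reporter activation so hits are non-selective activators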
* = called active by the depositor; / = not tested or not shown.

SMILES | STAT1 activator | FLuc act counter | Pf gametocyte | FLuc inhib CS | NF-kB neuron act | APP 5'UTR act | STAT1 act conf | NFkB act | STAT3 act STAT1c
Cc1cc(NC(=O)c2ccccc2Cl)no1 | 123 | 0.7 | / | 28 | 1.8 | 47 | / | / | /
O=C(NNc1ccc(Cl)cc1)c1cccs1 | / | / | 12 | / | / | / | / | / | /
Cn1c(=NC(=O)c2ccccc2[N+](=O)[O-])sc2cc(S(C)(=O)=O)ccc21 | 177* | 0.8 | -10 | 21 | 1.3 | 178* | 249* | 117 | 108
O=C(OCC(=O)N1CCOCC1)c1ccccc1Cc1ccccc1 | 158* | 0.9 | 17 | 8 | 5.5* | 116 | 198* | 140* | 137*
CC1CCc2c(sc(NC(=O)C3CCCO3)c2C#N)C1 (configuration not stated) | 154* | 0.9 | -29 | 15 | 4.6* | 144* | 169* | 134* | 114*
C/C(=N\NC(=O)c1ccccc1)c1ccccc1Br | 116 | 1 | -10 | 3 | 1.9 | 27 | / | / | /
COc1ccc2nc(NC(=O)c3cccs3)sc2c1 | / | / | -5 | / | / | / | / | / | /
COC(=O)c1ccc2c(c1)S(=O)(=O)NC(=NCc1ccco1)S2 | 102 | 1 | / | -2 | 1.1 | 19 | / | / | /
O=C(Nc1nc2ccccc2[nH]1)c1cccc([N+](=O)[O-])c1 | 156* | 0.8 | -27 | 22 | / | 113 | 169* | 125 | 120*
Cc1ccc(C)c(NC(=S)NNC(=O)c2csc3c2CCCC3)c1 | 92 | 1.1 | / | -5 | 1.2 | 1 | / | / | /
CC(=O)Nc1ccc(C(=O)Nc2nc(-c3ccccn3)cs2)cc1 | 96 | 0.9 | 4 | 7 | 1.2 | 1 | / | / | /
CCOc1ccc(NC(=O)c2cccs2)c([N+](=O)[O-])c1 | 152* | 1 | 12 | 2 | 3 | 58 | 189* | 133 | 105
CC1S/C(=N\N=C\c2cccc([N+](=O)[O-])c2)N(C(C)(C)C)C1=O (configuration not stated) | / | / | 29 | / | / | / | / | / | /
O=C(CCl)NC1(C(F)(F)F)C(=O)Nc2c1c(=O)[nH]c(=O)n2-c1ccccc1 (configuration not stated) | / | / | 0 | / | / | / | / | / | /
C=CCOc1nc2c(c(=O)n(C)c(=O)n2C)n1Cc1c(Cl)cccc1Cl | 101 | 1.1 | / | -10 | 0.92 | 18 | / | / | /
CN(C)S(=O)(=O)Oc1ccc(C(=O)Nc2ccc([N+](=O)[O-])cc2)cc1 | 93 | 1 | -1 | 0 | 1.1 | 44 | / | / | /
CC(=O)c1ccc(NC(=O)/C(Cl)=C/c2ccccc2)cc1 | 154* | 0.7 | -29 | 29 | 6.4* | 168* | 200* | 127 | 115*
O=C(Nc1ccc(NC(=O)C2CC2)nc1)c1cccs1 | 117 | 0.9 | 2 | 6 | 1.2 | 31 | / | / | /
Cc1cccc(-n2nnc(C(=O)Nc3ccc(F)cc3)c2N)c1 | 168* | 0.9 | / | 7 | 5.1* | 109 | 196* | 130 | 97
O=C(O)c1ccc2c3c(cccc13)C(=O)N(c1ccccc1)C2=O | 99 | 1 | -23 | -3 | 0.94 | 0 | / | / | /
COc1ccc(CCNCC(=O)Nc2ccc(C)c(S(=O)(=O)N(C)C)c2)cc1 | 91 | 1.1 | / | -9 | 1.4 | -8 | / | / | /
Cc1c(NC(=O)c2cc3ccccc3oc2=O)c(=O)n(-c2ccccc2)n1C | 113 | 1 | / | -1 | 1.6 | 29 | / | / | /
CCOc1ccccc1-c1nc(-c2ccc(C)nc2OC)no1 | 153* | 0.8 | / | 16 | 2.2 | 80 | 167* | 133 | 114*
CCOc1ccc(-c2nnc(-c3cccs3)o2)cc1OCC | 124 | 1 | -22 | 4 | 2.1 | 62 | / | / | /
COc1ccc(-c2cc(=O)c3ccccc3s2)cc1 | 179* | 0.3 | / | 67* | 5.6* | 134 | 223* | 136* | 120*
SMILES | STAT1 activator | FLuc act counter | Pf gametocyte | FLuc inhib CS | NF-kB neuron act | APP 5'UTR act | STAT1 act conf | NFkB act | STAT3 act STAT1c
O=c1[nH]c(=O)c2nc3c4ccccc4c4ccccc4c3nc2[nH]1 | 152* | 1 | -9 | -2 | 0.97 | 27 | 140* | 118 | 100
Cc1nc2cc(NC(=O)Nc3ccc(Br)cc3)ccc2o1 | 162* | 0.6 | 4 | 43 | 2.9 | 154* | 209* | 135* | 103
CC12COC3(C(=O)Nc4ccccc4F)CC1CCC32C (configuration not stated) | 97 | 1 | 11 | -4 | 1.1 | 8 | / | / | /
COc1ccccc1NC(CC(=O)c1ccccc1)C(=O)OCC(=O)c1ccc(Br)cc1 (configuration not stated) | 156* | 1 | -5 | -3 | 0.84 | 117 | 183* | 116 | 99
Cn1c(C(=O)Nc2ccc3c(c2)OCO3)cc2sccc21 | 193* | 0.5 | / | 53* | 8.9* | 153* | 210* | 147* | 142*
COc1cccc(NC(=O)/C=C/c2ccccc2[N+](=O)[O-])c1 | 154* | 0.8 | -21 | 23 | 3.6* | 138* | 177* | 137* | 117*
COC(=O)C1CCN(C(=O)COC(=O)[C@@H]2CC(O)CN2S(=O)(=O)c2ccc3c(c2)OCCO3)CC1 (some centres not stated) | 94 | 1 | / | -3 | 1 | -2 | / | / | /
NC(=O)c1sc2nc(-c3ccccc3)ccc2c1N | / | / | -4 | / | / | / | / | / | /
Cc1ccc(-c2nc3cc(NC(=O)C(C)C)ccc3o2)cc1 | 188* | 0.6 | 8 | 42 | 2.9 | 147* | 321* | 126 | 104
O=C(Nc1ccc2c(c1)OCO2)c1ccc(Br)s1 | 181* | 0.4 | / | 61* | 10* | 162* | 204* | 131 | 132*
CC1CCN(C(=O)/C=C/c2ccc(C(C)(C)C)cc2)CC1 | 106 | 0.9 | -4 | 10 | 2 | 28 | / | / | /
Cn1nnc2cc(C(=O)Nc3ccc4ccccc4c3)ccc21 | 154* | 0.8 | / | 18 | 4.3* | 130 | 242* | 138* | 98
S=C(Nc1ccc(Cl)cc1)c1nc2ccccc2[nH]1 | 167* | 0.3 | 21 | 66* | 2.5 | / | 192* | 134* | 102
N#CC1(c2ccc(NC(=O)c3ccccc3F)cc2)CCCC1 | 161* | 0.4 | -33 | 64* | 11* | 145* | 228* | 133 | 104
CCOC(=O)Nc1ccc2c(c1)N(C(=O)CN1CCN(CCO)CC1)c1ccccc1CC2 | / | / | -9 | / | / | / | / | / | /
